The record followed here is ChEMBL document CHEMBL4627381, “Licochalcone A Selectively Resensitizes ABCG2-Overexpressing Multidrug-Resistant Cancer Cells to Chemotherapeutic Drugs” (J Nat Prod, 2020).

Series [1] addresses T1, Broad substrate specificity ATP-binding cassette transporter ABCG2 (Homo sapiens, UniProt Q9UNQ0).
T1 sequence (Q9UNQ0 whole entry): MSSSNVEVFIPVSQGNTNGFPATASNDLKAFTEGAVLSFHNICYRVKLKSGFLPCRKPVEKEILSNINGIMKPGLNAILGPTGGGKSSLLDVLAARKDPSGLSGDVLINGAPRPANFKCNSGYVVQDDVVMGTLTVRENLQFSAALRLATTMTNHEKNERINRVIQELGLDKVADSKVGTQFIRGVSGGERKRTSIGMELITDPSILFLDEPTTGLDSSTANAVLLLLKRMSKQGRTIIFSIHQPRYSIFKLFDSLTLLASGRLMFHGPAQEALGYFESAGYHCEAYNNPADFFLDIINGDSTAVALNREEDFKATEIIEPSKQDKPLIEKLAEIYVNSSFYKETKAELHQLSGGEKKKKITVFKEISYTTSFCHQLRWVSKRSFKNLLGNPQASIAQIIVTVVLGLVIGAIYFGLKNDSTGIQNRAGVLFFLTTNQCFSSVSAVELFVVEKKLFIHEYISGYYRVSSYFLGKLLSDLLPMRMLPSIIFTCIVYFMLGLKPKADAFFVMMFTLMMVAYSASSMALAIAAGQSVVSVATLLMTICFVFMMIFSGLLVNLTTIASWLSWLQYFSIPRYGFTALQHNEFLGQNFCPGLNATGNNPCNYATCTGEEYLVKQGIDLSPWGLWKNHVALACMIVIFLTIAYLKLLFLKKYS
Kind of series: Inhibition of human ABCG2-mediated pheophorbide A efflux in HEK293/R482 cells incubated for 1 hr by FACScan flow cytometry. The class given is cell-based. The essentials:
(§1)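 Cells held drug-free 7 days. 3 × 10^5 cells were suspended in IMDM with 5% FCS and loaded with pheophorbide A (ex 395/em 670 nm) for 1 h, with or without LCA (20 μM for single-concentration accumulation) or Ko143 3 μM as reference. Read immediately by flow cytometry. Efflux inhibition was run over a concentration range; mean ± SD of three experiments.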
For orientation: A flow cytometer gives signals particle by particle.

Series [2] relates to S1. Kind of series: Induction of apoptosis in human S1 cells assessed as viable cells at 10 uM incubated for 48 hrs in presence of topotecan by annexin V/propidium iodide staining based flow cytometry (reference value: 94.1%). Particulars: S1, 48 h, read-out: Activity. In kind it is functional.
The subject of another series is HEK293. Kind of series: Effect on mitoxantrone-induced cytotoxicity against HEK293 cells assessed as fold change in mitoxantrone IC50 at 1 uM after 72 hrs by CCK8 assay relative to mitoxantrone IC50. The class given is cell-based. To be noted: human, hek293, 72 h. Summed up: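 Reversal assay in parental pcDNA-HEK293 and transfected HEK293 lines (ABCB1 for colchicine, ABCC1 for etoposide, ABCG2 for mitoxantrone/topotecan). Substrate drug series was given with or without nontoxic modulator (0.5, 1.0, 2.0 or 3.0 μM) for 72 h, with a CCK-8 read-out. Fold-reversal is substrate IC50 without modulator divided by IC50 with modulator. Three independent experiments.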
On the technique in general: Tetrazolium assays rely on reduction of a dye to a coloured formazan, in cell work by metabolically active cells.

In the next series the test system is LS180. Kind of series: Upregulation of ABCG2 mRNA expression in human LS180 cells at 1 uM by […] relative to control. The class given is functional. (In general: A western blot detects proteins with antibodies after separation by electrophoresis.)
The test system of a further series is NCI-H460. Kind of series: Effect on topotecan-induced cytotoxicity against human H460 cells assessed as fold change in topotecan IC50 at 2 uM after 72 hrs by MTT assay relative to topotecan IC50. The class given is functional. The essentials: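 Parental S1 colon and H460 lung cancer cells were exposed for 72 h to a mitoxantrone or topotecan concentration series, with or without modulator at 0.5–3.0 μM, and read by MTT. Fold-reversal is IC50 without modulator divided by IC50 with modulator, taken from dose-response curves of three independent experiments.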

Series [3] deals with S1-M1-80. Kind of series: Induction of apoptosis in human S1-M1-80 cells harboring ABCG2 (unknown origin) assessed as viable cells at 10 uM incubated for 48 hrs by annexin V/propidium iodide staining based flow cytometry (reference value: 93.9%). The class given is functional. Particulars: S1-M1-80, 48 h, read-out: Activity.
Series [4] has as its target T1, Broad substrate specificity ATP-binding cassette transporter ABCG2. Kind of series: Modulation of ABCG2 (unknown origin) expressed in High Five insect cell vesicle membrane assessed as stimulation of ATPase activity after 20 mins by colorimetric assay. Summed up: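 Membrane vesicles from ABCG2-expressing High Five cells were incubated with LCA (0–390 μM) at 37 °C for 20 min in 50 mM MES-Tris pH 6.8 with ouabain, DTT, NaN3, EGTA and KCl, ±0.3 mM vanadate. Liberated Pi was read by molybdate/ascorbate colorimetry at 880 nm. Vi-sensitive activity = activity minus activity with vanadate; mean ± SD of three experiments.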

Series [5] has the same target. Kind of series: Reversal of ABCG2 (unknown origin)-mediated multidrug resistance in human H460-MX20 cells assessed as fold change in mitoxantrone IC50 at 1 uM after 72 hrs by MTT assay relative to mitoxantrone IC50. The class given is cell-based. The essentials:
(§2)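 Cells held drug-free 7 days, seeded at 5000 per well for 24 h, then exposed 72 h to mitoxantrone or topotecan dilutions with DMSO (≤0.5%), LCA 0.5–3.0 μM, or Ko143 1.0 μM. Viability was read by MTT. IC50 came from fitted dose-response curves of three independent experiments. Fold-reversal = IC50 without modulator divided by IC50 with modulator.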

A further series is filed under the species Homo sapiens. Kind of series: Downregulation of ABCG2 expression in human NCI-H460/MX20 cells at 0.5 to 3 uM incubated for 72 hrs by Western blot analysis. In kind it is functional, cell-based. The essentials:
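S1-M1–80 and H460-MX20 cells were treated with 0.5–3.0 μM or DMSO vehicle for 72 h, then run on SDS-PAGE and immunoblotted with BXP-21 (1:15000) for ABCG2. α-Tubulin (1:100000) served as loading control, with HRP goat anti-mouse secondary. Bands were quantified as mean ± SEM of three independent experiments.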

For series [6], the system named is S1-M1-80. Kind of series: Potentiation of topotecan-induced apoptosis in human S1-M1-80 cells harboring ABCG2 (unknown origin) assessed as early apoptotic cells at 10 uM incubated for 48 hrs by annexin V/propidium iodide staining based flow cytometry (reference value: 3%). In kind it is functional.
Series [7] deals with T1, Broad substrate specificity ATP-binding cassette transporter ABCG2. Kind of series: Reversal of ABCG2 (unknown origin)-mediated multidrug resistance in human S1-M1-80 cells assessed as fold-change in mitoxantrone IC50 at 1 uM after 72 hrs by MTT assay relative to mitoxantrone IC50. In kind it is cell-based. Particulars: s1-m1-80, 72 h. Summed up: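 MTT readout in S1-M1-80 colon cancer cells (mitoxantrone-selected, held in 80 μM mitoxantrone, then drug-free 7 days before assay). Cells were seeded at 5000/well for 24 h, then given increasing mitoxantrone or topotecan with DMSO or non-toxic modulator for 72 h at 37 °C. IC50 came from fitted dose-response curves (at least three independent experiments). Fold-reversal = IC50 without modulator ÷ IC50 with modulator.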

The test system of series [8] is S1. Kind of series: Induction of pheophorbide A accumulation in human S1 cells at 20 uM incubated for 1 hr by FACScan flow cytometry. The class given is functional, cell-based. Summed up: as §1
In series [9] the target is T1, Broad substrate specificity ATP-binding cassette transporter ABCG2. Kind of series: Reversal of ABCG2 (unknown origin)-mediated multidrug resistance in human H460-MX20 cells assessed as fold change in mitoxantrone IC50 at 0.5 uM after 72 hrs by MTT assay relative to mitoxantrone IC50. The class given is cell-based. Summed up:
as §2

Active and inactive are the calls of the source. No cut-off for these calls is given here.

Broadly, the EC50 is the concentration that produces a half-maximal response. Consider `C=CC(C)(C)c1cc(/C=C/C(=O)c2ccc(O)cc2)c(OC)cc1O` [LICOAGROCHACONE A], for which the “inhibition (INH)” value in series [1] is “Dose-dependent effect”. The viability at 10 µM in the series with S1 [2] amounted to 44.1%; in the series on S1-M1-80 [3], 94.4%. The “fold change (FC)” value in the series with HEK293 is given as 1; with LS180 it was 2 - 6; with NCI-H460 it was 1.7; in series [5] it was 13.4; in series [7], 10.8; in series [9], 2.6. Besides, the EC50 in series [4] was 14 µM. Further, the Activity entry in series [4] (human, 20 min) was “Dose-dependent effect”; with S1-M1-80 [6], 9%. The outcome in the series filed under Homo sapiens and with S1 [8] was inactive.
